Counter-ions that a name gives are not always drawn.
How the values were obtained:
[1] = test system: UACC-257; experiment: Antiproliferative activity against human UACC257 cells after 48 hrs by SRB assay; type: functional; details: UACC-257, 48 h
Procedure, shortened: (§1)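 Run in the NCI screen of about 60 human tumour cell lines. Cells were exposed to compound for 48 h at five concentrations from 10^-8 to 10^-4 M, then fixed and stained for protein with sulforhodamine B. Absorbance was read at 515 nm. Percent growth was calculated from time-zero, untreated-control and treated readings, and replicate experiments were averaged.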

[2] = test system: MDA-MB-435; experiment: Antiproliferative activity against human MDA-MB-435 cells after 48 hrs by SRB assay; type: functional; details: MDA-MB-435, 48 h; procedure, shortened: as §1
[3] = test system: OVCAR-3; experiment: Antiproliferative activity against human OVCAR3 cells after 48 hrs by SRB assay; type: functional; details: OVCAR-3, 48 h; procedure, shortened: as §1
[4] = test system: EKVX; experiment: Antiproliferative activity against human EKVX cells after 48 hrs by SRB assay; type: functional; procedure, shortened: as §1
[5] = test system: SW-620; experiment: Antiproliferative activity against human SW620 cells after 48 hrs by SRB assay; type: functional; details: SW-620, 48 h; procedure, shortened: as §1
[6] = test system: HT-29; experiment: Antiproliferative activity against human HT-29 cells after 48 hrs by SRB assay; type: functional; details: HT-29, 48 h; procedure, shortened: as §1
[7] = test system: TK-10; experiment: Antiproliferative activity against human TK10 cells after 48 hrs by SRB assay; type: functional; details: TK-10, 48 h; procedure, shortened: as §1
[8] = test system: SNB-19; experiment: Antiproliferative activity against human SNB19 cells after 48 hrs by SRB assay; type: functional; details: SNB-19, 48 h; procedure, shortened: as §1
[9] = test system: MCF7; experiment: Antiproliferative activity against human MCF7 cells after 48 hrs by SRB assay; type: functional; details: MCF7, 48 h; procedure, shortened: as §1
[10] = test system: CAKI-1; experiment: Antiproliferative activity against human CAKI-1 cells after 48 hrs by SRB assay; type: functional; details: CAKI-1, 48 h; procedure, shortened: as §1
[11] = molecular target: RAC-alpha serine/threonine-protein kinase (Homo sapiens, UniProt P31749); experiment: Inhibition of recombinant AKT1 using GSK3 as substrate assessed as inhibition of [33P]Phosphate incorporation into substrate after 80 mins by scintillation counting
Procedure, shortened: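 Recombinant AKT1 was assayed radiometrically with [33P]-ATP (about 5×10^5 cpm/well) and GSK3(14-27) substrate at 2000 ng/50 µL. Buffer was 60 mM HEPES-NaOH pH 7.5 with 3 mM MgCl2 and 3 mM MnCl2, and compound was added in 10% DMSO. After 80 min at 30 °C the reaction was stopped with 2% phosphoric acid, washed with 0.9% NaCl and 33P incorporation counted by scintillation.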

[12] = molecular target: Aurora kinase B (Homo sapiens, UniProt Q96GD4); experiment: Inhibition of recombinant Aurora B using tetra(LRRWSLG) as substrate assessed as inhibition of [33P]Phosphate incorporation into substrate after 80 mins by scintillation counting
[13] = molecular target: Serine/threonine-protein kinase PLK1 (Homo sapiens, UniProt P53350); experiment: Inhibition of recombinant PLK1 using RBERCHKtide as substrate assessed as inhibition of [33P]Phosphate incorporation into substrate after 80 mins by scintillation counting
Procedure, shortened: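 PLK1 (recombinant) was phosphorylating RBER-CHKtide at 2000 ng/50 µL with [33P]-ATP (about 5×10^5 cpm/well). Buffer was 60 mM HEPES-NaOH pH 7.5 with 3 mM MgCl2 and 3 mM MnCl2. After 80 min at 30 °C, 2% phosphoric acid stopped the reaction and wells were washed with saline. Incorporated 33P was counted, with residual activity relative to enzyme-free and inhibitor-free controls.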

[14] = molecular target: Focal adhesion kinase 1 (Homo sapiens, UniProt Q05397); experiment: Inhibition of recombinant FAK using poly(Glu,Tyr)4 as substrate assessed as inhibition of [33P]Phosphate incorporation into substrate after 80 mins by scintillation counting
Sequence of Focal adhesion kinase 1 (Q05397 whole entry): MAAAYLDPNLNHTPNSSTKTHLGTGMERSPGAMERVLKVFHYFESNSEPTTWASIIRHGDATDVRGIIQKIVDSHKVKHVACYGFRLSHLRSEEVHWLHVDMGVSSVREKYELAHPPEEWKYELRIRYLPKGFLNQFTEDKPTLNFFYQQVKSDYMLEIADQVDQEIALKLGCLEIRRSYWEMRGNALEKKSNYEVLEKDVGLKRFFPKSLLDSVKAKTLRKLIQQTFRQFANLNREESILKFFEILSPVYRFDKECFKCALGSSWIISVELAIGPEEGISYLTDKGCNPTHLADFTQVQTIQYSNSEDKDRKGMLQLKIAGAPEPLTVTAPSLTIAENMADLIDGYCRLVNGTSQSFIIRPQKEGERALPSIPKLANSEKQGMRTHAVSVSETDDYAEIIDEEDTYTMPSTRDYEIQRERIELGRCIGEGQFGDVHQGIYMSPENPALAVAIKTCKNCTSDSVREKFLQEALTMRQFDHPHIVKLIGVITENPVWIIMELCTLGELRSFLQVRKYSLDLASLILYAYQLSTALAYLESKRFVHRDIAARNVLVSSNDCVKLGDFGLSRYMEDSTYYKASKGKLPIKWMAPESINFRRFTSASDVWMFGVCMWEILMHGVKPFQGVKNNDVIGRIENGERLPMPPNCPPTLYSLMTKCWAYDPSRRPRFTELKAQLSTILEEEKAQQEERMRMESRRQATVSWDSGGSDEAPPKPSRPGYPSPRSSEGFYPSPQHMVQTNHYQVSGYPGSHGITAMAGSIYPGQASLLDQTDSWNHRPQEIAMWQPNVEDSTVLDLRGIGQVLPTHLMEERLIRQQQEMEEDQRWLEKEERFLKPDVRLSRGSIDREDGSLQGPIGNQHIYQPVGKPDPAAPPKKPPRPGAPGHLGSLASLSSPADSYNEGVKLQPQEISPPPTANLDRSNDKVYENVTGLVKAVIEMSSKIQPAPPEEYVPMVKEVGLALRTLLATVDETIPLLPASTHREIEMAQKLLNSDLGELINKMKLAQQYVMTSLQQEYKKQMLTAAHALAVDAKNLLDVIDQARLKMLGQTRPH

Sequence of RAC-alpha serine/threonine-protein kinase (P31749 whole entry): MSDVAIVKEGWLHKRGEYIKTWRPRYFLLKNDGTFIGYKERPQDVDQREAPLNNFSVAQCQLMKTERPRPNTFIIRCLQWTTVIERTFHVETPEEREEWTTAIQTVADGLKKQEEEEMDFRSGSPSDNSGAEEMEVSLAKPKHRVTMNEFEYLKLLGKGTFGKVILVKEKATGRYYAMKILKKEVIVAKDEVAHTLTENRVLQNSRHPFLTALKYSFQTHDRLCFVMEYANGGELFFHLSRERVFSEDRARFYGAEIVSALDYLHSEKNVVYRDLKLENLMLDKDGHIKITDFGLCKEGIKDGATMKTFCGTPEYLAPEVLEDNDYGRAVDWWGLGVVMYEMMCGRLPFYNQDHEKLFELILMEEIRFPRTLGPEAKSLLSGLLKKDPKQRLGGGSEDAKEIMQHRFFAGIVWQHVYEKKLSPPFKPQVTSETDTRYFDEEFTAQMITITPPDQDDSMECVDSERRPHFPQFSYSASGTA
Sequence of Aurora kinase B (Q96GD4 whole entry): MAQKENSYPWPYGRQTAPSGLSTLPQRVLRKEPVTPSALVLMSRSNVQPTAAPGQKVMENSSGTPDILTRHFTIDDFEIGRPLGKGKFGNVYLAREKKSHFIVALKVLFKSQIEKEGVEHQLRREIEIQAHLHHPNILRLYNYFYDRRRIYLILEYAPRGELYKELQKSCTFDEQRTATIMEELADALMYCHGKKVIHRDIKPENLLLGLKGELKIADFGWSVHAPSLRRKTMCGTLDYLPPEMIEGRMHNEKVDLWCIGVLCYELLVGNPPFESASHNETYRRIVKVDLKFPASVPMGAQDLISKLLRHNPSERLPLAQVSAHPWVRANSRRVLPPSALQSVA
Sequence of Serine/threonine-protein kinase PLK1 (P53350 whole entry): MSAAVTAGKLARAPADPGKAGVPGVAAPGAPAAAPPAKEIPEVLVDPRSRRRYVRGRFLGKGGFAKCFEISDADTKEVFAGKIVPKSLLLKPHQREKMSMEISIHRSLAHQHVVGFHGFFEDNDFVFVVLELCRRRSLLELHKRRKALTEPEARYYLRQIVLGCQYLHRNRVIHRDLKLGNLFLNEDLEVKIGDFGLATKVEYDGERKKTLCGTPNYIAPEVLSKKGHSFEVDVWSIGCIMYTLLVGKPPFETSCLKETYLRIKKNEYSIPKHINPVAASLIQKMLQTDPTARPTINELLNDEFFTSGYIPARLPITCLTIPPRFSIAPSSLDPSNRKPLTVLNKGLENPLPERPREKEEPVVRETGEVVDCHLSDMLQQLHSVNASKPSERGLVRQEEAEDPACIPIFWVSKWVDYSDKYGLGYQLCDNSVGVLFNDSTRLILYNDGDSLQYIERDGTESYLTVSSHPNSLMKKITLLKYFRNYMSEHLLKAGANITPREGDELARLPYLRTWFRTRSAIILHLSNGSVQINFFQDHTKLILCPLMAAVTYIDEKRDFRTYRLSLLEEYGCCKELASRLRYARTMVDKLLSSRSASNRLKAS

SMILES	GI50 [1] [µM]	GI50 [2] [µM]	GI50 [3] [µM]	GI50 [4] [µM]	GI50 [5] [µM]	GI50 [6] [µM]	GI50 [7] [µM]	GI50 [8] [µM]	GI50 [9] [µM]	GI50 [10] [µM]	IC50 [11] [µM]	IC50 [12] [µM]	IC50 [13] [µM]	IC50 [14] [µM]
CNC(=O)c1cc(Oc2ccc(NC(=O)Nc3ccc(Cl)c(C(F)(F)F)c3)cc2)ccn1 [SORAFENIB TOSYLATE]	2	2	3.2	2.5	3.2	2.5	5	3.2	2.5	3.2	–	–	–	–
COc1ccc(Nc2nccc(-c3nc4ccccc4n3C)n2)cc1O	5.5	0.19	0.93	17	0.62	27	26	10	0.47	0.86	> 100	6	1.2	–
COc1ccc(Nc2ncc3c(n2)-c2ccccc2NC(=O)C3)cc1O	19	0.2	0.55	4.1	0.44	3.4	4.1	21	0.79	0.15	> 100	3	–	0.64
